Values after ≈ are worked out from the molar mass of the structure shown. Active and inactive are the calls of the source. No cut-off for these calls is given here.
Columns and labels:
[1] = molecular target: T1, Dihydrofolate reductase (Homo sapiens) (UniProt P00374); test: Inhibition of human DHFR
T1 sequence (whole entry): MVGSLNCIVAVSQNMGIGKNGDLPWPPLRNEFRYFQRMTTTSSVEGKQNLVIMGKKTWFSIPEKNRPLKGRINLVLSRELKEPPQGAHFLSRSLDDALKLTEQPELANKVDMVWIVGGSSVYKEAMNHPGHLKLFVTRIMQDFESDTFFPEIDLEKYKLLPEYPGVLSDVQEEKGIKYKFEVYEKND

[2] = molecular target: DNA ligase 1 (Homo sapiens) (UniProt P18858); test: Inhibition of human DNA Ligase 1
Chain of DNA ligase 1 (Homo sapiens) (P18858 whole entry): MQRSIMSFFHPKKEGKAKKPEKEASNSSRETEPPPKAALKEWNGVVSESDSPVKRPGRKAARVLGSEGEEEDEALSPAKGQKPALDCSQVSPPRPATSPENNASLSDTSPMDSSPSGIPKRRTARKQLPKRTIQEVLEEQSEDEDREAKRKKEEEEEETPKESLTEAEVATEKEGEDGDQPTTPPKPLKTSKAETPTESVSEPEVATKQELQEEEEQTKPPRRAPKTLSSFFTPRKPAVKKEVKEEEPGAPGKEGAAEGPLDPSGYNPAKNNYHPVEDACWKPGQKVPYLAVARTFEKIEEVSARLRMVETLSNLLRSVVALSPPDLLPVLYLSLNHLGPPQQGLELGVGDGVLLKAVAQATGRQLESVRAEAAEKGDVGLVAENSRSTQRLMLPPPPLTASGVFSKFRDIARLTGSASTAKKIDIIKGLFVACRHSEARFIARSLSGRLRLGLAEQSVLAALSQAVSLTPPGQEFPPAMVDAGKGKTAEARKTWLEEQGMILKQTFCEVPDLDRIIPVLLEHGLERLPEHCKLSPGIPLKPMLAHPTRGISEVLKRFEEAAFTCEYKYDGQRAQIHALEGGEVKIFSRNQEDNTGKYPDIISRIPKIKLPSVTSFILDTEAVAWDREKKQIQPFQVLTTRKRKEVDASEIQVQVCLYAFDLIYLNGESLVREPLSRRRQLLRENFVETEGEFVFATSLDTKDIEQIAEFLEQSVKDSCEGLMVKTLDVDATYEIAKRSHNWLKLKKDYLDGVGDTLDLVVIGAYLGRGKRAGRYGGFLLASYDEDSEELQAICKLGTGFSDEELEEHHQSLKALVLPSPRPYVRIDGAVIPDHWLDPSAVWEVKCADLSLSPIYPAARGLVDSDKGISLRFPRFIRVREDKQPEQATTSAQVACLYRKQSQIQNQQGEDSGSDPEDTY

Haemophilus influenzae = test: Antibacterial activity against wild type Haemophilus influenzae A921 by CLSI dilution method; type: functional
Staphylococcus aureus = test: Antibacterial activity against wild type Staphylococcus aureus ATCC 29213 by CLSI dilution method; type: functional
[3] = Inhibition of Streptococcus pneumoniae NAD-dependent DNA ligase assessed as equilibrium dissociation constant
[4] = Inhibition of Escherichia coli NAD-dependent DNA ligase
Streptococcus pneumoniae = test: Antibacterial activity against wild type Streptococcus pneumoniae A-216 by CLSI dilution method; type: functional
Escherichia coli [5] = test: Antibacterial activity against tolC/rfaC-deficient Escherichia coli; type: functional
Escherichia coli [6] = test: Antibacterial activity against tolC/rfaC-deficient Escherichia coli harboring ligA251 mutant; type: functional
How it was run: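 MIC read-out. The E. coli strain carries only the ligA251 allele (L15F exchange), which gives more than 20-fold reduced ligation activity and sensitizes it to LigA inhibitors.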

Question: For `NC(=O)c1cc2cc(C3CCCC3)c(C(F)(F)F)nc2nc1N`, which inhibition [1] is on record?
Answer: inactive

Question: What about the inhibition [2] of the same compound?
Answer: inactive

Question: What about the MIC (Haemophilus influenzae) of the same compound?
Answer: 16 µg/mL (≈ 49.3 µM)

Question: What about the MIC (Staphylococcus aureus) of the same compound?
Answer: > 16 µg/mL

Question: What about the Kd [3] of the same compound?
Answer: 150 nM

Question: What about the IC50 [4] of the same compound?
Answer: 2500 nM

Question: What about the MIC (Streptococcus pneumoniae) of the same compound?
Answer: 16 µg/mL (≈ 49.3 µM)

Question: And the MIC (Escherichia coli [5])?
Answer: > 16 µg/mL

Question: What about the MIC (Escherichia coli [6]) of the same compound?
Answer: 4 µg/mL (≈ 12.3 µM)

Question: Which inhibition [1] does the source give for `NC(=O)c1cc2cc(Cc3ccccc3)c(C(F)(F)F)nc2nc1N` here?
Answer: inactive

Question: What about the inhibition [2] of the same compound?
Answer: inactive

Question: What about the MIC (Haemophilus influenzae) of the same compound?
Answer: 4 µg/mL (≈ 11.6 µM)

Question: And the MIC (Staphylococcus aureus)?
Answer: > 16 µg/mL

Question: And the Kd [3]?
Answer: 141 nM

Question: What about the IC50 [4] of the same compound?
Answer: 800 nM

Question: And the MIC (Streptococcus pneumoniae)?
Answer: > 16 µg/mL

Question: And the MIC (Escherichia coli [5])?
Answer: 16 µg/mL (≈ 46.2 µM)

Question: And the MIC (Escherichia coli [6])?
Answer: 0.125 µg/mL (≈ 0.361 µM)

Question: For `NC(=O)c1cc2c(N3CC[C@@H](O)C3)c(Br)c(C(F)(F)F)nc2nc1N`, which inhibition [1] is on record?
Answer: inactive

Question: And the inhibition [2]?
Answer: inactive

Question: And the MIC (Haemophilus influenzae)?
Answer: 8 µg/mL (≈ 19 µM)

Question: What about the MIC (Staphylococcus aureus) of the same compound?
Answer: 8 µg/mL (≈ 19 µM)

Question: What about the Kd [3] of the same compound?
Answer: 31 nM

Question: What about the IC50 [4] of the same compound?
Answer: 700 nM

Question: What about the MIC (Streptococcus pneumoniae) of the same compound?
Answer: 8 µg/mL (≈ 19 µM)

Question: And the MIC (Escherichia coli [5])?
Answer: 4 µg/mL (≈ 9.52 µM)

Question: What about the MIC (Escherichia coli [6]) of the same compound?
Answer: 0.125 µg/mL (≈ 0.297 µM)

Question: Which inhibition [1] does the source give for `NC(=O)c1cc2cc(CCc3ccccc3)c(C(F)(F)F)nc2nc1N` here?
Answer: inactive

Question: And the inhibition [2]?
Answer: inactive

Question: And the MIC (Haemophilus influenzae)?
Answer: > 16 µg/mL

Question: What about the MIC (Staphylococcus aureus) of the same compound?
Answer: > 16 µg/mL

Question: And the Kd [3]?
Answer: 1220 nM

Question: And the IC50 [4]?
Answer: > 10000 nM

Question: And the MIC (Streptococcus pneumoniae)?
Answer: > 16 µg/mL

Question: What about the MIC (Escherichia coli [5]) of the same compound?
Answer: > 16 µg/mL

Question: And the MIC (Escherichia coli [6])?
Answer: 32 µg/mL (≈ 88.8 µM)

From ChEMBL document CHEMBL2163244, “Structure-guided design, synthesis and biological evaluation of novel DNA ligase inhibitors with in vitro and in vivo anti-staphylococcal activity” (Bioorg Med Chem Lett, 2012)
